Data: PMC2139869 (The Journal of Cell Biology, 1997)
Entries after “also recorded” stand apart in the source; their conditions may differ.

Test system: sperm–egg plasma membrane adhesion and fusion (zona-free eggs, acrosome-reacted sperm)
Experiment: In vitro sperm–egg adhesion and fusion assay with active site peptides
Format: cell-based, mouse
Conditions: peptide 500 μM, Fig. 2, FI and FR taken together
Summary of the method: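 Mice superovulated with 10 IU PMSG and 5 IU hCG 48 h apart. Metaphase II eggs collected ~12 h post-hCG, cumulus removed with hyaluronidase, zonae with chymotrypsin, then DAPI-preloaded. Peptide added 30 min before capacitated, acrosome-reacted sperm (2–4 × 10^4/ml final) and present throughout. Coincubated 30 min, 37 °C, 5% CO2, Whittingham's/3% BSA. Scored sperm bound/egg, FI and FR; 43–82 eggs per peptide.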

Sequence: SVDECDLL [ADAM 5 peptide]
- inhibition of sperm–egg binding and fusion (stated jointly): essentially no inhibition; also recorded: did not inhibit
